In ChEMBL document CHEMBL4190190, “Furan and Lactam Jadomycin Biosynthetic Congeners Isolated from Streptomyces venezuelae ISP5230 Cultured with Nε-Trifluoroacetyl-l-lysine” (J Nat Prod, 2017):
In brackets after ≈: the same amount, converted by molar mass. Activity calls are given as the source filed them. The calls are words filed in the database; no cut-off is given here.

Columns and labels:
[1] = test system: Vero; experiment: Cytotoxicity against African green monkey Vero cells after 24 hrs by alamar blue assay; type: cell-based; settings: chlorocebus sabaeus
[2] = test system: Enterococcus faecium; experiment: Antibacterial activity against vancomycin-resistant Enterococcus faecium EF379 after 22 hrs by CLSI microbroth assay; type: functional; settings: EF379, 22 h
In short: (§1)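 Run within a six-organism panel: MRSA, Staphylococcus warneri and vancomycin-resistant E. faecium (Gram-positive), Proteus vulgaris and Pseudomonas aeruginosa (Gram-negative), and the yeast Candida albicans. Read-out was the minimum inhibitory concentration, reported in μg mL−1.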

[3] = test system: BJ; experiment: Cytotoxicity against human BJ cells after 24 hrs by alamar blue assay; type: cell-based
[4] = test system: Staphylococcus aureus; experiment: Antibacterial activity against methicillin-resistant Staphylococcus aureus ATCC 33591 after 22 hrs by CLSI microbroth assay; type: functional; settings: ATCC 33591, 22 h; in short: as §1
[5] = test system: Pseudomonas aeruginosa; experiment: Antibacterial activity against Pseudomonas aeruginosa ATCC 14210 after 22 hrs by CLSI microbroth assay; type: functional, organism-based
[6] = test system: Proteus vulgaris; experiment: Antibacterial activity against Proteus vulgaris ATCC 12454 after 22 hrs by CLSI microbroth assay; type: functional, organism-based
[7] = test system: Staphylococcus warneri; experiment: Antibacterial activity against Staphylococcus warneri ATCC 17917 after 22 hrs by CLSI microbroth assay; type: functional; settings: ATCC 17917, 22 h

| SMILES | MIC90 [1] [µg/mL] | MIC [2] [µg/mL] | MIC90 [3] [µg/mL] | MIC [4] [µg/mL] | Activity [5] | Activity [6] | MIC [7] [µg/mL] |
| --- | --- | --- | --- | --- | --- | --- | --- |
| Cc1cc(O)c2c3c(n([C@@H](CCCCNC(=O)C(F)(F)F)C(=O)O)c(=O)c2c1)C(=O)c1c(O[C@H]2C[C@@H](O)[C@@H](O)[C@H](C)O2)cccc1C3=O | > 128 | ≥ 100 | > 128 | ≥ 100 | inactive | inactive | ≥ 100 |
| Cc1cc(O)c2c(c1)C1OC(=O)[C@H](CCCCNC(=O)C(F)(F)F)N1C1=C2C(=O)c2cccc(O[C@H]3C[C@@H](O)[C@@H](O)[C@H](C)O3)c2C1=O (some centres undefined) | > 128 | 13 (≈ 19.7 µM) | > 128 | 3 (≈ 4.54 µM) | inactive | inactive | 3 (≈ 4.54 µM) |
